This passage reports Activity, viability and IC50 results from ChEMBL document CHEMBL4316661, “Securinega Alkaloids from the Twigs of Securinega suffruticosa and Their Biological Activities” (J Nat Prod, 2019).

For orientation: IC50 means the concentration at which inhibition is half-maximal.

One data set deals with C6. Description: Neuroprotective activity in rat C6 cells assessed as NGF secretion at 20 uM after 24 hrs by ELISA relative to control. Type of data set: functional. The method in brief:
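C6 cells given 20 μM of each compound for 24 h. NGF secreted into the C6-conditioned medium quantified by ELISA, as a percentage of the untreated control (set at 100%). Means ± SD of three independent experiments.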

Data set [1] in a line: Cytotoxicity against rat C6 cells assessed as cell viability at 20 uM after 24 hrs by MTT assay relative to control. As to conditions: read-out: Activity. The data set is classed as cell-based. In short, it runs like this: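 C6 cells treated with 20 μM of each compound. Viability determined by MTT assay and expressed as a percentage. Means ± SD of three independent experiments.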
For orientation: Tetrazolium assays rely on reduction of a dye to a coloured formazan, in cell work by metabolically active cells.

In another data set the test system is A549. Description: Cytotoxicity against human A549 cells after 48 hrs by SRB assay. Conditions: A549, 48 h. The data set is classed as cell-based. A general note: Sulforhodamine B stains cellular protein and so reports cell mass.
In the next data set the test system is SK-OV-3. Description: Cytotoxicity against human SKOV3 cells after 48 hrs by SRB assay. As to conditions: SK-OV-3, 48 h. Type of data set: cell-based.
For the next data set, the system named is SK-MEL-2. Description: Cytotoxicity against human SK-MEL-2 cells after 48 hrs by SRB assay. The data set is classed as cell-based. Conditions: SK-MEL-2, 48 h.
In another data set the test system is HCT-15. Description: Cytotoxicity against human HCT15 cells after 48 hrs by SRB assay. The data set is classed as cell-based. As to conditions: HCT-15, 48 h.
Data set [2] deals with BV-2. Description: Antiinflammatory activity in mouse BV2 cells assessed as inhibition of LPS-induced nitrite production after 24 hrs by Griess assay. The data set is classed as functional, cell-based. Conditions: BV-2, 24 h. In short, it runs like this:
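LPS-activated murine microglial BV-2 cells. IC50 taken as the concentration (μM) giving 50% inhibition of NO production. Means of three independent experiments, as means ± SD.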
(Nitrite, measured by Griess reagent, commonly stands in for NO production.)

Data set [3] is described as follows: (§1) Cytotoxicity against mouse BV2 cells assessed as cell viability at 20 uM after 24 hrs by MTT assay relative to control. The data set is classed as cell-based, BV-2. As to conditions: BV2 cells, read-out: Activity. The method in brief:
(§2)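 BV-2 microglia exposed to 20 μM of each compound. Viability read by MTT and given as a percentage. Means ± SD of three independent experiments.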

Data set [4] concerns BV-2. The data set is described as §1. The data set is classed as cell-based. Conditions: bv-2, 24 h, 20 µM. In short, it runs like this: as §2

Each structure is given as a SMILES string.

On to `CCCCC/C=C/C(=O)CCc1ccc(O)c(OC)c1` [SHOGAOL], for which the Activity in the data set on C6 is 138.7%. Besides, the viability at 24 h, 20 µM in data set [1] is 112%.

Turning to `CO[C@H]1CCN2O[C@]34C=C[C@H](O)C[C@]3(OC(=O)C4)[C@@H]2C1`, the IC50 in the data set with A549, in the data set with SK-OV-3, in the data set on SK-MEL-2 and in the data set with HCT-15 was above 10 µM each time.

On to `CO[C@H]1CCN2[C@@H]3C=CC4=CC(=O)O[C@]4(C3)[C@H]2C1`, for which the IC50 was above 10 µM in the data set with A549; above 10 µM in the data set on SK-OV-3; above 10 µM in the data set with SK-MEL-2; above 10 µM in the data set with HCT-15; 7.7 µM in the data set with BV-2 [2]. In addition, in data set [3], the viability at 24 h, 20 µM was found to be 108%.

`O=C1C=C2C=CCC[C@]2(c2ccccn2)O1`: the IC50 with A549, with SK-OV-3, with SK-MEL-2 and with HCT-15 was above 10 µM throughout.

For the compound `CNC(=N)NCCC[C@H](N)C(=O)O` [TILARGININE], the viability at 24 h, 20 µM in data set [3] turned out to be 99.7%.

With `COc1cc([C@@H]2c3cc4c(cc3[C@@H](O[C@@H]3O[C@@H]5CO[C@@H](C)O[C@H]5[C@H](O)[C@H]3O)[C@H]3COC(=O)[C@H]23)OCO4)cc(OC)c1O` [ETOPOSIDE], the IC50 was 0.7 µM with A549, 1.8 µM with SK-OV-3, 0.3 µM in the data set on SK-MEL-2 and 0.3 µM with HCT-15.

Turning to `O=C1C=C2C=C[C@@H]3C[C@@]2(O1)[C@@]1(O)[C@H]2O[C@H]2CCN31`, the IC50 in the data set on A549 is 6.8 µM; in the data set on SK-OV-3, 3.4 µM; in the data set on SK-MEL-2, 1.9 µM; with HCT-15, 1.5 µM. The Activity entry with BV-2 [4] is given as “Toxic”.

As for `O=C1C=C2C=C[C@H](O)C[C@@H]2O1`, the IC50 with A549, in the data set on SK-OV-3, in the data set with SK-MEL-2 and with HCT-15 was above 10 µM each time.

For `CO[C@H]1CCN2O[C@H]3C=CC[C@@]4(OC(=O)C=C34)[C@@H]2C1`, the IC50 in the data set on A549, in the data set with SK-OV-3, in the data set with SK-MEL-2 and in the data set with HCT-15 was above 10 µM throughout.

Take `O=C1C=C2C=C[C@H]3C[C@@]2(O1)[C@@H]1C[C@@H](O)CCN1O3`: the IC50 with A549, with SK-OV-3, in the data set on SK-MEL-2 and in the data set on HCT-15 was above 10 µM each time.

Consider `O=C1C=C2C=C[C@@H]3C[C@@]2(O1)[C@@H]1[C@H]2O[C@H]2CCN31`, for which the IC50 with A549 was above 10 µM; in the data set with SK-OV-3, above 10 µM; with SK-MEL-2 it was above 10 µM; in the data set on HCT-15, above 10 µM; in the data set on BV-2 [2] it was 12.6 µM. In addition, the viability at 24 h, 20 µM in data set [3] was found to be 92.8%; in data set [1], 101%. For the same compound, in the data set on C6, the Activity worked out at 145.3%.

For the compound `CO[C@H]1CCN2O[C@@H]3C=CC4=CC(=O)O[C@]4(C3)[C@@H]2C1` [SECURINEGA AMAMINE D], the IC50 in the data set with A549 is above 10 µM; in the data set on SK-OV-3, above 10 µM; in the data set on SK-MEL-2 it was above 10 µM; in the data set with HCT-15 it was above 10 µM; with BV-2 [2], 23.9 µM. For the same compound, the viability at 24 h, 20 µM in data set [3] was determined as 86.5%.

Take `O=C1C=C2C=C[C@H]3C[C@]2(O1)[C@H]1CCCCN1O3`: the IC50 with A549 is above 10 µM; with SK-OV-3, above 10 µM; in the data set with SK-MEL-2, above 10 µM; in the data set on HCT-15, above 10 µM; with BV-2 [2] it was 12.1 µM. Also, the viability at 24 h, 20 µM in data set [3] amounted to 96.7%.

`O=C1C=C2C=C[C@@H]3C[C@@]2(O1)[C@H]1CCCCN31` [SECURININE]: the IC50 in the data set on A549 was above 10 µM; in the data set with SK-OV-3, above 10 µM; in the data set with SK-MEL-2 it was above 10 µM; in the data set on HCT-15, above 10 µM; in the data set with BV-2 [2] it was 1.1 µM. Also, the viability at 24 h, 20 µM stood at 101% in [3] and 102% in [1]. For the same compound, the Activity in the data set on C6 was 141.1%.

As to `O=C1C=C2C=C[C@@H]3C[C@@]2(O1)[C@@H]1CCC(=O)C(=O)N31`, the IC50 with A549, in the data set on SK-OV-3, with SK-MEL-2 and in the data set with HCT-15 was above 10 µM each time. Further, the Activity in the data set with C6 was found to be 172.7%. In [1], the viability at 24 h, 20 µM came to 101%.

Take `O=C1C=C2C=C[C@H](O)C[C@]2(c2ccccn2)O1`: the IC50 with A549, with SK-OV-3, in the data set with SK-MEL-2 and in the data set on HCT-15 was above 10 µM throughout.

Consider `CO[C@H]1CCN2[C@@H]3C=CC4=CC(=O)O[C@]4(C3)[C@@H]2C1`, for which the IC50 with A549 was above 10 µM; with SK-OV-3, above 10 µM; with SK-MEL-2, above 10 µM; with HCT-15, above 10 µM; with BV-2 [2] it was 31.5 µM. For the same compound, in data set [3], the viability at 24 h, 20 µM is 88.7%.
